Not all results are given here.
HKDC1 act = activators of human hexokinase HKDC1 | AID 493187 | recombinant HKDC1, G6PDH/diaphorase resazurin fluorescence; active compounds read low | activity change, negative = activation, % at 20 µM | 0.056% of 340,000 active;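 active = activation of 40% or more at 20 µM, a change of -40% or lower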
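Dosing: single compound dose of 20 µM, 1% DMSO final / Test system: in-house human HKDC1 enzyme, G6PDH and diaphorase coupling enzymes / Quantity: 5 µg/mL HKDC1 final / Incubation: enzyme reaction 90 min, room temperature, in dark / Buffer or medium: pH 8.0 Tris with MgCl2 / Detection: coupled resazurin-to-resorufin fluorescence, Ex 525/Em 613 nm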
The depositor's hits bear a star.

Screening CC1=NNC(=O)/C1=C\c1cn(-c2ccccc2)nc1-c1ccc(Cl)cc1 returned HKDC1 act 37.2.
For COC1=CC(=O)c2c(ccc3ncnc(N)c23)C1=O the results were HKDC1 act 87.1.
Cc1ccc(S(=O)(=O)/N=C2/C=C(Sc3ncn[nH]3)C(=O)c3ccccc32)cc1 was read as HKDC1 act 69.2.
Screening CCOC(=O)c1ccc(NC(=O)CSc2n[nH]c(-c3ccncc3)n2)cc1 returned HKDC1 act 39.6.
Cn1c2ccccc2c(=O)c2c(=O)n(-c3ccccc3)c(C3CCCCC3)nc21 was read as HKDC1 act 43.3.
Screening CC1(C)Cc2ccccc2C2=NNC(=O)C2=N1 returned HKDC1 act 53.0.
For O=C1C=C(N2CCOCC2)c2ccccc2C1=O the results were HKDC1 act 76.6.
O=C(N/N=C1/C(=O)c2cccc3cccc1c23)c1ccc(Cl)cc1 was read as HKDC1 act 43.5.
Screening Cc1ccc(Cl)cc1NC1=C/C(=N\S(=O)(=O)c2cccs2)c2ccccc2C1=O returned HKDC1 act 36.0.
`CC(C)(C)n1[nH]c2c3c(ccc2c1=O)C(=O)c1ccccc1C3=O` gave HKDC1 act 42.4.
For COc1ccc(N=C2C(=S)N(c3ccc(OC)cc3)C(=NS(=O)(=O)c3ccccc3)N2c2ccccc2)cc1 the results were HKDC1 act -68.5*.
For COC(=O)c1c(NC(C)=O)sc(Cc2ccccc2)c1C the results were HKDC1 act -77.4*.
O=C(CNC(=O)c1ccncc1)N/N=C/c1ccc(O)cc1O was read as HKDC1 act -40.6*.
For Cc1ccccc1S(=O)(=O)c1c(C)cc(C)n(CC(C)C)c1=O the results were HKDC1 act 71.5.
For COCc1cc(C2C(C(=O)c3ccco3)=C(O)C(=O)N2CCOCCO)ccc1O (stereo unspecified) the results were HKDC1 act 35.4.
`CCOc1ccc2c(c1)C(NC(C)=O)C(=O)N2CCN1CCOCC1` (stereo unspecified) gave HKDC1 act 82.3.
Cn1c(/N=C/c2c(O)ccc3ccccc23)nc2ccccc21 was read as HKDC1 act 53.7.
`O=C1CSC(=S)N1N=Cc1ccccc1O` gave HKDC1 act -42.0*.
O=C(NCc1ccccn1)c1cc(S(=O)(=O)N2CCN(c3ccccc3)CC2)ccc1Cl was read as HKDC1 act 73.3.
Screening NNc1ncnc2sc3c(c12)CCC3 returned HKDC1 act -102.3*.
`COc1ccccc1Nc1ccc2c(O)cc(S(=O)(=O)O)cc2c1` gave HKDC1 act 38.0.
O=C1/C(=C\c2ccc(Cl)c(Cl)c2)CN(C(=O)CCN2CCOCC2)C/C1=C/c1ccc(Cl)c(Cl)c1 was read as HKDC1 act 60.7.
Screening C=CC1=C(C(=O)O)N2C(=O)C(NC(=O)Cc3ccccc3)C2SC1 (stereo unspecified) returned HKDC1 act 40.2.
For Cn1c2ccccc2c(=O)c2c(=O)n(-c3ccc(F)cc3)c(-c3cccs3)nc21 the results were HKDC1 act 68.4.
For O=S(=O)(c1ccc(NC(=S)NN=C(Cc2ccccc2)Cc2ccccc2)cc1)N1CCOCC1 the results were HKDC1 act -47.1*.
Screening CCCN(CCC)C(=S)NC(=O)c1ccc(-c2ccccc2)cc1 returned HKDC1 act -47.6*.
For COc1cc(NC(=O)c2cnc(N)s2)cc(C(=O)Nc2cccc(C(F)(F)F)c2)c1 the results were HKDC1 act 59.2.
Screening O=S(=O)(NC1c2cccc3cccc(c23)C1N1CCN(CCO)CC1)c1ccccc1 (stereo unspecified) returned HKDC1 act -66.1*.
O=C(Nc1ccc2nc(-c3ccco3)c(-c3ccco3)nc2c1)NC1CC1 was read as HKDC1 act 50.2.
`CCOC(=O)N1CCN(c2cc(NCCC(=O)O)c3c4c(onc24)-c2ccccc2C3=O)CC1` gave HKDC1 act 37.1.
Screening Cc1cc(SCC(=O)N/N=C/c2ccc(O)c(O)c2O)c(C)cc1Br returned HKDC1 act 44.5.
For COc1cc(/C=C(\C#N)c2nc3ccc(C)cc3[nH]2)cc([N+](=O)[O-])c1O the results were HKDC1 act 41.3.
For COc1ncnc2c1oc1nc(C(C)C)c3c(c12)CC(C)(C)OC3 the results were HKDC1 act 53.1.
For CSc1nc(N(C)CCO)c2sc3nc(-c4ccco4)c4c(c3c2n1)CCC4 the results were HKDC1 act 47.0.
For Cc1cc2cc(CCNC(=O)c3ccc(S(=O)(=O)N4CCCC4)cc3)c(=O)[nH]c2cc1C the results were HKDC1 act 41.4.
COc1cc(/C=C2\SC(c3ccc(C)cc3)=NC2=O)cc(OC)c1O was read as HKDC1 act 47.5.
Screening O=C(CNC(=O)c1ccc2c(c1)OCCO2)N/N=C/c1ccc(O)cc1O returned HKDC1 act -50.6*.
NC1=C(Cl)C(=O)c2ccc(S(N)(=O)=O)cc2C1=O was read as HKDC1 act -133.9*.
For O=C(O)c1cccc2cccc(-c3c4ccc(=O)c(O)c-4oc4c(O)c(O)ccc34)c12 the results were HKDC1 act 69.5.
`NC(CSC(c1ccccc1)(c1ccccc1)c1cccc2ccccc12)C(=O)O` (stereo unspecified) gave HKDC1 act 35.4.
Screening O=C(COc1ccccc1/C=C\c1[nH]c(=O)[nH]c(=O)c1[N+](=O)[O-])Nc1ccccc1 returned HKDC1 act 39.6.
Screening O=C(O)c1ccc(NC2=C/C(=N/S(=O)(=O)c3ccccc3)c3ccccc3C2=O)cc1 returned HKDC1 act 71.9.
For CCNc1ccc(Br)cc(C(=O)/C=C/c2c(Cl)cccc2Cl)c1=O the results were HKDC1 act 37.3.
Screening O=C(NCCC(=O)N1CCCC(C(F)(F)F)C1)c1ccc(Br)cc1 (stereo unspecified) returned HKDC1 act 36.2.
COc1cc(OC)cc(C(=O)NC(=S)NNC(=O)c2cnccn2)c1 was read as HKDC1 act -41.6*.
`C=CCOc1ccc(C=NNc2ccc(S(=O)(=O)Nc3ccccc3C(=O)O)cc2[N+](=O)[O-])cc1OC` gave HKDC1 act 51.5.
`Cc1ccc(N=c2ssnc2Cl)cc1` gave HKDC1 act -50.8*.
COc1ccc(-c2[nH]c(-c3ccc(SC)cc3)nc2SCC(=O)Nc2nccs2)cc1 was read as HKDC1 act -54.3*.
CCc1nn2c(=O)cc(COc3ccc(/C=C4\C(=N)N5N=C(C)SC5=NC4=O)cc3)nc2s1 was read as HKDC1 act 58.2.
For O=C(N/N=C/c1ccccc1OC(=O)c1ccc2c(c1)OCO2)c1ccccc1 the results were HKDC1 act -48.1*.
For COC(=O)c1ccc(NC(=O)CSc2n[nH]c(-c3ccncc3)n2)cc1 the results were HKDC1 act 36.3.
Screening O=[N+]([O-])c1ccc(N/N=C/c2ccc(O)c(O)c2O)c(S(=O)(=O)N2CCOCC2)c1 returned HKDC1 act 38.2.
O=C1C=CC(=O)C(CNc2ccc(C(=O)OCc3ccccc3)cc2)=C1 was read as HKDC1 act 46.7.
For C=CC(=O)N1C/C(=C/c2ccc(F)cc2)C(=O)/C(=C\c2ccc(F)cc2)C1 the results were HKDC1 act 36.0.
For COC(=O)c1cc(C)nc2c1C(=O)C(=O)C=C2N1CCOCC1 the results were HKDC1 act 68.1.
For COc1cc(SC#N)ccc1N=Cc1c(C)[nH]n(-c2ccc(Cl)cc2)c1=O the results were HKDC1 act -40.7*.
For Oc1ccc(-c2cnns2)c(O)c1 the results were HKDC1 act 45.4.
For CC1(C)C(=O)Nc2ccccc2N1C(=O)COC(=O)c1cc(Cl)cc(Cl)c1 the results were HKDC1 act -41.3*.
Screening CC1(C)CC[C@]2(C(=O)n3ccnc3)CC[C@]3(C)[C@H](C(=O)C=C4[C@@]5(C)C=C(C#N)C(=O)C(C)(C)[C@@H]5CC[C@]43C)[C@@H]2C1 returned HKDC1 act 47.9.
`O=C(CN1C(=O)/C(=C2\SC(=S)N(CCS(=O)(=O)O)C2=O)c2ccccc21)Nc1cccc(Br)c1` gave HKDC1 act 58.4.

Compound activity as filed in PubChem BioAssay.
